Test results reported in ChEMBL document CHEMBL4808162, “Constraining the Side Chain of C-Terminal Amino Acids in Apelin-13 Greatly Increases Affinity, Modulates Signaling, and Improves the Pharmacokinetic Profile” (J Med Chem, 2021).
Calls of active or inactive are those of the source. No cut-off for these calls is given here.

Assays:
Apelin receptor [1] = biological target: T1, Apelin receptor (Homo sapiens, UniProt P35414); assay: Agonist activity at human APJ receptor expressed in HEK293T cells co-expressing PDZ-Rho-Gef-RLucll and rGFP-CAAX assessed as induction of recruitment of Galpha12 to cell membrane using coelenterazine luciferase substrate incubated for 5 mins by BRET assay; format: functional, cell-based, HEK293
T1 sequence (P35414 whole entry): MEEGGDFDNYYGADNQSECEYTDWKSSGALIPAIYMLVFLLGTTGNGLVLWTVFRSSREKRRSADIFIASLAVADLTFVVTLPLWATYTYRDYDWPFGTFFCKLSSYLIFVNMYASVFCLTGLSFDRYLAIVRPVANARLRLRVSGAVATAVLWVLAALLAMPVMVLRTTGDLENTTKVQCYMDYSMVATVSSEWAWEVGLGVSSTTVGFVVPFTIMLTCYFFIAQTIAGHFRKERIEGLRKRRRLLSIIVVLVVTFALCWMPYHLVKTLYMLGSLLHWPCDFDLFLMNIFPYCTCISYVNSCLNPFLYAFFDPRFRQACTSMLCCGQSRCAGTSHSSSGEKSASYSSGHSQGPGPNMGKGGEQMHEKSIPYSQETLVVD

Apelin receptor [2] = biological target: T1, Apelin receptor; assay: Agonist activity at human APJ receptor expressed in HEK293 cells co-expressing Rlucll-beta-arrestin2 assessed as induction of beta-arrestin2 recruitment to receptor incubated for 30 mins by BRET assay; format: functional, cell-based
Rattus norvegicus [3] = assay: Hypotensive effect in Sprague-Dawley rat assessed as drop in mean arterial blood pressure at 19.6 nmol/kg, iv bolus injection measured after 1 min; format: functional
Procedure, shortened: (§1)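 Male Sprague-Dawley rats (250−300 g) under ketamine/xylazine (87/13 mg/kg i.m.) on a thermostatic pad. Mean arterial pressure recorded through a right carotid catheter. Saline vehicle bolus given, then 5 min later the peptide i.v. at 19.6 nmol/kg (n = 5) or 65 nmol/kg.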

Apelin receptor [4] = biological target: T1, Apelin receptor; assay: Agonist activity at human APJ receptor expressed in HEK293T cells co-expressing Galphai1 RlucII assessed as dissociation of Galphai1 from Gbetta/gamma subunit measured using coelenterazine luciferase substrate incubated for 5 mins by BRET assay; format: functional, cell-based, HEK293
[5] = biological target: T2, Apelin receptor (Homo sapiens) (UniProt P35414); assay: Agonist activity at human APJ receptor expressed in HEK293T cells co-expressing PDZ-Rho-Gef-RLucll and rGFP-CAAX assessed as induction of recruitment of Galpha12 to cell membrane using coelenterazine luciferase substrate incubated for 5 mins by BRET assay relative to control; format: functional, cell-based; conditions: HEK293, filed as partial agonist
T2 sequence (whole entry): T1 sequence (P35414 whole entry)
Procedure, shortened: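 HEK293T cells (35 000/well) transiently transfected with PEI 48 h before assay, carrying hAPJ, Gα12, Gβ1, Gγ1 and the ebBRET pair PDZ-RhoGEF-RLucII / rGFP-CAAX. Ligand stimulation for 5 min. Curves fitted as normalized variable-slope dose-response with Hill slope shared; eight experiments, each singly.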

[6] = Stability in Sprague-Dawley rat plasma assessed as half life measured up to 24 hrs by UPLC-MS analysis; format: ADME, cell-free
Procedure, shortened: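 Peptide (6 μL of 1 mM aqueous solution) incubated with 27 μL male Sprague-Dawley rat plasma at 37 °C. Time points 0, 1, 2, 4, 7, 24 h, or 0–120 min for labile peptides. Reaction quenched with acetonitrile-ethanol containing N,N-dimethylbenzamide internal standard, filtered, then UPLC-MS. t1/2 from one-phase exponential decay; at least three experiments.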

Rattus norvegicus [7] = assay: Effect on mean arterial blood pressure in Sprague-Dawley rat at 65 nmol/kg, iv bolus injection measured after 1 min; format: functional, organism-based; procedure, shortened: as §1
[8] = biological target: T2, Apelin receptor (Homo sapiens); assay: Agonist activity at human APJ receptor expressed in HEK293 cells co-expressing Rlucll-beta-arrestin2 assessed as induction of beta-arrestin2 recruitment to receptor incubated for 30 mins by BRET assay relative to control; format: functional, cell-based
Procedure, shortened: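 HEK293 cells transiently transfected with PEI, carrying hAPJ-GFP10 and RlucII-β-arrestin2. Cells replated at 50 000/well after 24 h, washed, and placed in HBSS. Ligand given at 10⁻⁵ to 10⁻¹¹ M for 30 min at room temperature. 5 μM coelenterazine 400A added, BRET² ratio GFP10/RlucII read. EC50 from dose-response fit; three experiments, each in triplicate.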

Apelin receptor [9] = biological target: T1, Apelin receptor; assay: Displacement of [125I] [NIe75,Tyr77]Pyr-apelin-13 from YFP-tagged human APJ receptor expressed in HEK293 cells incubated for 1 hr by gamma counting analysis; format: cell-based

Row | Compound | EC50 (Apelin receptor [1]) [nM] | EC50 (Apelin receptor [2]) [nM] | Activity (Rattus norvegicus [3]) [mmHg] | EC50 (Apelin receptor [4]) [nM] | Emax [5] [%] | half-life [6] [min] | Activity (Rattus norvegicus [7]) | Emax [8] [%] | Ki (Apelin receptor [9]) [nM]
1 | CCCC[C@H](NC(=O)[C@@H]1CCCN1C(=O)CNC(=O)[C@H](CCCCN)NC(=O)[C@H](Cc1cnc[nH]1)NC(=O)[C@H](CO)NC(=O)[C@H](CC(C)C)NC(=O)[C@H](CCCNC(=N)N)NC(=O)[C@@H]1CCCN1C(=O)[C@H](CCCNC(=N)N)NC(=O)[C@@H]1CCC(=O)N1)C(=O)N1CCC[C@H]1C(=O)N[C@](C)(Cc1ccc(OCc2ccccc2)cc1)C(=O)O | 4.4 | 30 | 30 | 2.7 | 46 | 54 | – | – | –
2 | CCCC[C@H](NC(=O)[C@@H]1CCCN1C(=O)CNC(=O)[C@H](CCCCN)NC(=O)[C@H](Cc1cnc[nH]1)NC(=O)[C@H](CO)NC(=O)[C@H](CC(C)C)NC(=O)[C@H](CCCNC(=N)N)NC(=O)[C@@H]1CCCN1C(=O)[C@H](CCCNC(=N)N)NC(=O)[C@@H]1CCC(=O)N1)C(=O)N1CCC[C@H]1C(=O)N[C@H](Cc1cc(C2CCCC2)c(OCc2ccccc2)c(C2CCCC2)c1)C(=O)O | 141 | 367 | – | 22 | – | – | inactive | 53 | 13
